Experimental data as given in PMC3134944 (Current Chemical Genomics, 2011).

Columns and labels:
[1] = target: recombinant human GST-GAPDHS (Homo sapiens, UniProt O14556); experiment: GAPDHS dose response / IC50 determination; assay type: biochemical
How it was run: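 IC50 against GST-GAPDHS used the single-point assay conditions with two-fold serial dilutions in DMSO, giving 10 final concentrations from 80 µM to […]. Percent inhibition at each concentration was fitted to a four-parameter variable-slope equation for IC50 and Hill slope. Some runs included 0.01% Tween-20 (final). Ligand efficiency and binding efficiency index were calculated from IC50.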

GAPDH isozymes = conditions: ref PMID: 12788228, PMID: 2353814; cited from earlier work
purified his-GAPDHS = conditions: baculovirus/insect cell expressed his-GAPDHS ref 22; cited from earlier work

Chain of recombinant human GST-GAPDHS (O14556 69-408): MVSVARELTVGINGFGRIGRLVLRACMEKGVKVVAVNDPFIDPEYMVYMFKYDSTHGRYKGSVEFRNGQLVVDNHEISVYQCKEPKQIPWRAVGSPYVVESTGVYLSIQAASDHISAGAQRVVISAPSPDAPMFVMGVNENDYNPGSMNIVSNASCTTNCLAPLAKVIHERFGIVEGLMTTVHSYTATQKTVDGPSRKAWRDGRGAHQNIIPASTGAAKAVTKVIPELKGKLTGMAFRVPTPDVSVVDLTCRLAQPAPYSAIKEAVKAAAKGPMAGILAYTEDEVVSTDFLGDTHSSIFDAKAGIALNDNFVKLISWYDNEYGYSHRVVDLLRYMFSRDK

IC50 ([1]; IC50, follow up, absence of Tween-20, dry powder, no detergent): 47 µM
IC50 ([1]; IC50 in the presence of 0.01% Tween-20, dry powder, 0.01% Tween-20): 53 µM
Structure (SMILES): CC1=CC(=O)c2ccccc2C1=O [Menadione]
inhibitor of GAPDH isozymes in vivo (GAPDH isozymes): non-selective inhibitor
active in Prestwick screen against his-GAPDHS (purified his-GAPDHS): identified as actives
